Results collected from several papers.
Each line is one published result; the experiments were not run side by side.
Target: Vascular endothelial growth factor receptor 2 (KDR, Homo sapiens, UniProt P35968)

For `Cc1cc(Nc2cc(CN3CCOCC3)c3nc(C)c(Cc4ccc(Cl)cc4F)n3n2)n[nH]1`, the IC50 was 109 nM (enzyme activity; inhibitor; TR-FRET).
`CC(C)(C)n1nc(-c2cnc3cc(OC4CC4)ccc3c2)c(C(N)=O)c1N` has an IC50 of 1090 nM (cell-free assay).
With `C=CC(=O)Nc1cccc(CN2C(=O)N(c3c(Cl)c(OC)cc(OC)c3Cl)Cc3cnc(NCCCCN(CC)CC)nc32)c1` the Kd was 210 nM (binding; competition with immobilised ligand).
For `Cc1ccc(C(=O)Nc2ccc(Oc3cc4cnn(C)c4cc3-c3cn[nH]c3)c(F)c2)c(=O)n1-c1ccc(F)cc1`, the IC50 was 347 nM (phosphorylation in cells; inhibitor; AlphaScreen).
`CC(C)(C)n1nc(-c2ccc3nc(OC4CC4)ccc3c2)c(C(N)=O)c1N` gave an IC50 of 450 nM (cell-free assay).
The IC50 of `CN1CCN(c2ccc(Nc3ncc4cc(C#N)c(=O)n(C5CCCC5)c4n3)cc2)CC1` is reported as 56.8 nM (enzyme activity; inhibitor).
`Cc1cc(Nc2cc3ncccc3c(N[C@@H]3C[C@H]4CC[C@@H](C3)N4CCC#N)n2)n[nH]1` gave a Kd of 620 nM (binding; competition with immobilised ligand).
`CNC(=O)c1cc2c(Oc3ccc(NC(=O)C4(C(=O)Nc5ccc(F)cc5)CC4)cc3)ccnc2cc1OC` gave an IC50 of 6 nM (enzyme activity; inhibitor; radiometric).
